Each compound was assayed against Voltage-dependent N-type calcium channel subunit alpha-1B (Homo sapiens, UniProt Q00975) (assay: Inhibition of N-type voltage-dependent calcium channel CaV2.2 in human IMR32 cells assessed as inhibition of KCl-induced increase in intracellular calcium concentration preincubated for 4 to 5 mins before KCl challenge).
Sequence of Voltage-dependent N-type calcium channel subunit alpha-1B (Q00975 whole entry): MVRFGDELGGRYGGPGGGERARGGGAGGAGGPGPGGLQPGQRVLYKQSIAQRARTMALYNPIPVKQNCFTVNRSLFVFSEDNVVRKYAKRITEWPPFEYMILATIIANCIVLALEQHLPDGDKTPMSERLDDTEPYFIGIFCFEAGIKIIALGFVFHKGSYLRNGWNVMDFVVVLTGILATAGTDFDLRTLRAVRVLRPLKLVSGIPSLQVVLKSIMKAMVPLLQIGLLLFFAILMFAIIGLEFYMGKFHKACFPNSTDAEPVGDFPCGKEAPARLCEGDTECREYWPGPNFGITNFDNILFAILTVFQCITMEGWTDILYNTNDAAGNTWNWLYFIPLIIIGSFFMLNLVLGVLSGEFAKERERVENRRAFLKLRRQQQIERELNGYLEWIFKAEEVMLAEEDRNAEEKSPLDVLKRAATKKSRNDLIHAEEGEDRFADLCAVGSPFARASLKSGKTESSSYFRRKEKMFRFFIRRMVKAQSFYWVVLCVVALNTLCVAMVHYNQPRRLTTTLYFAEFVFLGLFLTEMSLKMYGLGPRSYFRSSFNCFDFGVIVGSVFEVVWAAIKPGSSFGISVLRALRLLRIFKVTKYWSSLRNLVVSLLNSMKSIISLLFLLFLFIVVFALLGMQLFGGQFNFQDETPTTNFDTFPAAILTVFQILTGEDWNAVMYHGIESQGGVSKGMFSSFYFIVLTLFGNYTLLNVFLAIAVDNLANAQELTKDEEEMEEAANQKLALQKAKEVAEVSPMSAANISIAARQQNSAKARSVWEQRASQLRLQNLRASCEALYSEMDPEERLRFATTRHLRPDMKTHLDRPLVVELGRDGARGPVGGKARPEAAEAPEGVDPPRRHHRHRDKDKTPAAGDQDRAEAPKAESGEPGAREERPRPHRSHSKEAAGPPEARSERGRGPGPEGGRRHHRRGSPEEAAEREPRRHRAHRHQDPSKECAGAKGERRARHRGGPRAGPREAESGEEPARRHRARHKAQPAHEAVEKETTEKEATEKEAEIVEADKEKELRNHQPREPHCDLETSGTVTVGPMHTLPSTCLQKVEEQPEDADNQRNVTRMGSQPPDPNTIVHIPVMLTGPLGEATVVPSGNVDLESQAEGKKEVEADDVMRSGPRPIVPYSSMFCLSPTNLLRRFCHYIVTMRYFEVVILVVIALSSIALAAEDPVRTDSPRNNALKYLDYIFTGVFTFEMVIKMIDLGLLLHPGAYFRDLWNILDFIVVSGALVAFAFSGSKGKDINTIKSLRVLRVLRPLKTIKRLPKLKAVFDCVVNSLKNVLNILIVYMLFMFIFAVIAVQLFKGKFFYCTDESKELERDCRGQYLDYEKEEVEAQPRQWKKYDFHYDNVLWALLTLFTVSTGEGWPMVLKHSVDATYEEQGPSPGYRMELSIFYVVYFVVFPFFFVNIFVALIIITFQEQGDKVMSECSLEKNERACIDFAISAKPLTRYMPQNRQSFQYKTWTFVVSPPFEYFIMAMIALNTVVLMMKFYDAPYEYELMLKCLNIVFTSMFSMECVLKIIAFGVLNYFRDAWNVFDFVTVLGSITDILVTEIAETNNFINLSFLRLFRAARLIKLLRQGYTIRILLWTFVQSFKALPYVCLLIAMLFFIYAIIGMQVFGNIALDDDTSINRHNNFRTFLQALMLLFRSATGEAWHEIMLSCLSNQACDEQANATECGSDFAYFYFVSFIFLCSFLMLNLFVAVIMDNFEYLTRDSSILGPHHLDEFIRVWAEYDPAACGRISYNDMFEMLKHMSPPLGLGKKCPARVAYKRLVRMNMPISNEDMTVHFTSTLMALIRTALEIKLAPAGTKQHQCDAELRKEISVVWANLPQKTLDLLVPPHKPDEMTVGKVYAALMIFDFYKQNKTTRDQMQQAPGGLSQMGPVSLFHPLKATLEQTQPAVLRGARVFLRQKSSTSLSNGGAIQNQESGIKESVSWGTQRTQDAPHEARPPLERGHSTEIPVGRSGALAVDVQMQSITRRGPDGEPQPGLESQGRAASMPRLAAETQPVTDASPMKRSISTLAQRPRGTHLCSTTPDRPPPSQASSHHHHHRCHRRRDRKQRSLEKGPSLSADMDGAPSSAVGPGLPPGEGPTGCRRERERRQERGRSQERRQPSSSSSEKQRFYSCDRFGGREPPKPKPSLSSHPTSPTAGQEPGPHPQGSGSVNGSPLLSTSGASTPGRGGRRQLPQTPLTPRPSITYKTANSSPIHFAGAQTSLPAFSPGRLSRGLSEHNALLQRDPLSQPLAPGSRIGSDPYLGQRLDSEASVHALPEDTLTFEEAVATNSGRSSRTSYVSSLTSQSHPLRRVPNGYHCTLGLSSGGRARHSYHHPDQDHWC
How it was run: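 IMR-32 cells on poly-L-lysine/collagen dishes, differentiated with 1 mM dibutyl-cAMP and 2.5 µM bromodeoxyuridine for 10–14 days. Loaded with 2.5 µM fura-2/AM, 37 °C, 30 min. HEPES recording medium with 1 µM nifedipine throughout. Calcium rise evoked by 60 mM KCl for 6 s, repeated every 5 min. Compound at 0.1, 1 or 10 µM; IC50 from ≥2 independent experiments.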
COC(OC)C1=C(C(=O)OC/C=C/c2ccccc2)C(c2cccc(Cl)c2)C(C(=O)O)C=N1 (configuration not stated) gave an IC50 of 1100 nM.
COc1c(Cl)cc(C2C(C(=O)OC/C=C/c3ccccc3)=CN=CC2C(=O)O)cc1Cl (configuration not stated) showed an IC50 of 580 nM.
Work on O=C(OC/C=C/c1ccccc1)C1=CN=CC(C(=O)O)C1c1ccc(Cl)cc1 (configuration not stated) yielded an IC50 of 1200 nM.
COC(OC)C1=C(C(=O)OC/C=C/c2ccccc2)C(c2cccc(C(F)(F)F)c2)C(C(=O)O)C=N1 (configuration not stated) was tested, and the IC50 was 1100 nM.
Compound COC(OC)C1=C(C(=O)OC/C=C/c2ccccc2)C(c2ccc(Cl)cc2)C(C(=O)O)C=N1 (configuration not stated) has an IC50 of 1100 nM.
Work on O=C(OC/C=C/c1ccccc1)C1=CN=CC(C(=O)O)C1c1cccc(C(F)(F)F)c1 (configuration not stated) yielded an IC50 of 1200 nM.
COc1c(Cl)cc(C2C(C(=O)OC/C=C/c3ccccc3)=C(C(OC)OC)N=CC2C(=O)O)cc1Cl (configuration not stated) was tested, and the IC50 was 1200 nM.

From BindingDB's records for doi:10.1016/j.bmcl.2012.04.051 (Ajinomoto Pharmaceuticals, 2012)
